Marks after values point to notes of the source that are not given here.
Tests used:
brain FAAH = biological target: T1, brain FAAH (Homo sapiens, UniProt O00519); assay: brain FAAH occupancy by PET with [11C]MK3168; type: in vivo
T1 sequence (O00519 1-579): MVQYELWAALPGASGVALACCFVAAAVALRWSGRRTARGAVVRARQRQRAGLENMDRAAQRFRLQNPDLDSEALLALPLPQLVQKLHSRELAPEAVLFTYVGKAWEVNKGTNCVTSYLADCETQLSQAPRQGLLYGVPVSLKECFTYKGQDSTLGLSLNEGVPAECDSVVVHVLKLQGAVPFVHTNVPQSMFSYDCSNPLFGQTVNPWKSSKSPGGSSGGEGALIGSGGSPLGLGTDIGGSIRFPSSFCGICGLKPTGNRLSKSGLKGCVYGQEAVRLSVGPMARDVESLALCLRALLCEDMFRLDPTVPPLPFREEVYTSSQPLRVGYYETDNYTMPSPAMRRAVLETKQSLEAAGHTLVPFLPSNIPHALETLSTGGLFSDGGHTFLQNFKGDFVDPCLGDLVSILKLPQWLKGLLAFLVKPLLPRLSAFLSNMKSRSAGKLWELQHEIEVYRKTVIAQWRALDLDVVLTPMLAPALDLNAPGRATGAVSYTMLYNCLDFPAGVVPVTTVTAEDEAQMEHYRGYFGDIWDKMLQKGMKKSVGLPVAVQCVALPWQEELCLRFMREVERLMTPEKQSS
Procedure, shortened: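 Healthy men were scanned by PET with [11C]MK3168 at baseline. In Part 2, scans followed single oral doses (2.5–100 mg range, adaptive; tracer injected 1 h postdose), with repeat doses at least 1 week apart. In Part 3, scans were 24 h after a single dose and 24 h after the last of 7 daily doses. Occupancy came from two-tissue compartment VT, baseline versus treatment.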

behavioral evaluations = type: in vivo, human
[1] = system: plasma FAA (AEA, OEA, PEA); assay: FAA concentrations in plasma; type: in vivo, human
Procedure, shortened: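 Plasma AEA, OEA and PEA were followed in healthy volunteers given oral test compound (10–100 mg) or placebo once daily for 10 days, six active and two placebo per cohort. Concentration–time profiles were taken on day 1 (0–24 h postdose) and day 10 (0–96 h postdose). Mean peak values were compared with mean peak placebo values.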

FAAH [2] = settings: cited from earlier work
[3] = JNJ-42165279 concentration in CSF, MAD study; type: in vivo, human; settings: after 7 days
Procedure, shortened: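 Test compound in CSF was quantified by a validated LC/MS/MS method after 7 days of once-daily oral dosing in healthy volunteers: 10 mg young men, 25 mg young men, and 100 mg elderly (men only). Values were related to plasma concentrations at Cmax on day 10.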

plasma protein binding = type: in vitro ADME; settings: humans, estimated
FAAH [4] = biological target: T2, FAAH (Homo sapiens, UniProt O00519); assay: FAAH activity in leukocytes; type: in vivo
T2 sequence (O00519 1-579): T1 sequence (O00519 1-579)
Procedure, shortened: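 Leukocyte FAAH activity was assayed in healthy volunteers dosed orally once daily for 10 days (10–100 mg cohorts, placebo controls). It was expressed as percent of predose activity. Sampling ran 0–24 h postdose on day 1 and 0–96 h after the day-10 dose. In the PET study, leukocytes were also sampled at scan midpoint, about 4 h 45 min postdose.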

[5] = JNJ-42165279 plasma and urine pharmacokinetics, MAD study; type: in vivo, human
Procedure, shortened: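 Plasma and urine samples were taken from healthy volunteers given oral test compound once daily for 10 days (10–100 mg cohorts). Plasma was assayed by validated LC/MS/MS, with profiles over 0–24 h on day 1 and 0–96 h on day 10. PK parameters came from noncompartmental analysis. Accumulation ratios compared day 10 with day 1.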

[6] = treatment-emergent adverse events and safety, MAD study; type: in vivo, human; settings: MAD and PET studies
Procedure, shortened: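 Safety covered treatment-emergent adverse events, physical examinations, laboratory tests, 12-lead ECG and vital signs. Subjects were healthy volunteers on 10 days of once-daily oral test compound (10–100 mg) or placebo, double-blind and randomized, six active and two placebo per cohort.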

CSF FAA (AA, AEA, OEA) = assay: FAA concentrations in CSF; type: in vivo, human; settings: for AEA concentration in cerebrospinal fluid / OEA concentration in cerebrospinal fluid / AA concentration in cerebrospinal fluid: young male volunteers, mean (SD)
Procedure, shortened: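 CSF sampled in the double-blind, placebo-controlled multiple-ascending-dose study in healthy volunteers. Oral test compound or placebo was given once daily for 10 days: 10, 25 or 75 mg in young men, 100 mg in young women, 100 mg in elderly subjects. AEA, OEA and arachidonic acid were measured predose and after 6–7 days of dosing. Values were expressed against predose or baseline.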

WBC FAAH = settings: 4 mg once-daily dose more than sufficient; cited from earlier work
[7] = patients with osteoarthritis; cited from earlier work
human FAAH = settings: cited from earlier work
[8] = [11C]MK3168 radiometabolite analysis and brain uptake; type: in vivo, human; settings: for standardized uptake value (SUV), gray matter regions / tracer uptake in gray matter regions: baseline
Procedure, shortened: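 In healthy men, the tracer was given as a slow IV bolus (356 ± 57MBq; molar activity 111 ± 67 GBq/μmol), synchronized with a 90-min list-mode PET/CT acquisition after low-dose CT for attenuation correction. Discrete arterial samples at each scan measured parent tracer and radiometabolites as the input function. Brain time-activity curves came from MRI-coregistered, template-based regions.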

[9] = single clinical doses, healthy volunteers; cited from earlier work
[10] = ∼24 h after stopping the 10 mg dosing
[11] = day 10 vs day 1, doses 10–100 mg, range across cohorts
[12] = Predose (baseline), 10 mg cohort
[13] = Predose (baseline), 25 mg cohort
[14] = Predose (baseline), 75 mg cohort

O=C(Nc1cnccc1Cl)N1CCN(Cc2ccc3c(c2)OC(F)(F)O3)CC1 [JNJ‐42165279]
occupancy of brain FAAH (brain FAAH; 24 h after dosing with 10 mg): 80–85%
FAAH occupancy at trough (brain FAAH; after the first dose of 10 mg): > 80%
doses giving saturation of brain FAAH occupancy (brain FAAH; in vivo): ≥ 10 mg
brain FAAH occupancy (brain FAAH; single doses of 2.5 and 5 mg, at estimated Cmax): lesser, although appreciable, occupancy
brain FAAH occupancy (brain FAAH; single doses of 10, 25, and 50 mg, at estimated Cmax): 96–98%
brain FAAH occupancy (brain FAAH; [10]): ≥ 80%
quality of working memory (QWM) (behavioral evaluations; 100 mg, elderly volunteers, P ≤ 0.05, 4 h postdose days 1, 6, 10): significant negative treatment effect
ARCI-53 report (behavioral evaluations; 100 mg, women of nonchild-bearing potential): slight similarity to sedatives and dissimilarity to stimulants
treatment effect on tapping, tracking, and postural stability (behavioral evaluations; MAD study): No treatment effects were observed
ARCI-53: experiences similar to marijuana or hallucinogens (behavioral evaluations; all groups): no groups reported experiences similar to marijuana or hallucinogens
doses with maximal effect on plasma AEA turnover ([1]; in vivo): ≥ 75 mg
increase of plasma AEA levels ([1]; lowest dose tested in the MAD study (10 mg)): ≥ 10 fold
mean peak plasma AEA concentration versus mean peak placebo values ([1]; single doses 10–100 mg): 5.5–10 fold
mean peak plasma OEA and PEA concentrations versus mean peak placebo ([1]; single doses 10–100 mg): 4.3–5.6 fold
affinity for human over rat FAAH (FAAH [2]): much higher affinity
Mean concentration of JNJ-42165279 in CSF ([3]; cohort A (25 mg)): 8.95 ng/mL
Mean concentration of JNJ-42165279 in CSF ([3]; cohort D, men only): 31.8 ng/mL
Mean concentration of JNJ-42165279 in CSF ([3]; cohort E (10 mg)): 2.67 ng/mL
CSF concentration relative to plasma values at Cmax on day 10 ([3]; slightly over): over 3%
unbound fraction (plasma protein binding): 6.4–7.5%
FAAH activity remaining in leukocytes, mean trough (FAAH [4]; relative to predose values, after a single dose, 10–100 mg dose range): 7.85–10.4%
FAAH activity recovered in leukocytes (FAAH [4]; [10]): ~50%
estimated accumulation ratio for AUC [5, 11]: 144–337%
estimated accumulation ratio for Cmax [5, 11]: 98–156%
terminal half-life ([5]; in vivo): 8 to 14 h
Mean plasma half-life ([5]; range of cohort means, 10–100 mg QD): 8.14 to 14.1 h
deaths, serious or severe TEAEs, discontinuations due to TEAEs [6]: No deaths, serious, or severe treatment emergent adverse event (TEAEs) or discontinuations due to TEAEs
vital signs, ECG parameters including QTc, physical examination [6]: no clinically significant treatment effects were observed
increase of mean CSF AEA concentration relative to predose (CSF FAA (AA, AEA, OEA); 10 mg daily for 7 days): ~45 fold
increase of mean CSF OEA concentration relative to predose (CSF FAA (AA, AEA, OEA); 10 mg daily for 7 days): ~6.6 fold
increase of mean CSF AEA concentration relative to predose (CSF FAA (AA, AEA, OEA); 25 mg daily for 7 days): ~41 fold
increase of mean CSF OEA concentration relative to predose (CSF FAA (AA, AEA, OEA); 25 mg daily for 7 days): ~5.8 fold
increase of mean CSF AEA concentration relative to predose (CSF FAA (AA, AEA, OEA); 75 mg daily for 7 days): ~77 fold
increase of mean CSF OEA concentration relative to predose (CSF FAA (AA, AEA, OEA); 75 mg daily for 7 days): ~7.4 fold
AEA concentration in cerebrospinal fluid (CSF FAA (AA, AEA, OEA); Day 7, 10 mg daily): 12.6 (4.86)
OEA concentration in cerebrospinal fluid (CSF FAA (AA, AEA, OEA); Day 7, 10 mg daily): 139 (42.0)
AA concentration in cerebrospinal fluid (CSF FAA (AA, AEA, OEA); Day 7, 25 mg daily, n=5): 1.44 (0.52) ^b
AEA concentration in cerebrospinal fluid (CSF FAA (AA, AEA, OEA); Day 7, 25 mg daily, n=5): 21.24 (7.39) ^b
OEA concentration in cerebrospinal fluid (CSF FAA (AA, AEA, OEA); Day 7, 25 mg daily, n=5): 116.81 (26.07) ^b
AA concentration in cerebrospinal fluid (CSF FAA (AA, AEA, OEA); Day 7, 75 mg daily, n=5): 1.81 (0.72) ^b
AEA concentration in cerebrospinal fluid (CSF FAA (AA, AEA, OEA); Day 7, 75 mg daily, n=5): 28.88 (9.52) ^b
OEA concentration in cerebrospinal fluid (CSF FAA (AA, AEA, OEA); Day 7, 75 mg daily, n=5): 150.24 (34.64) ^b
AEA concentration in cerebrospinal fluid (CSF FAA (AA, AEA, OEA); [12]): 0.28 (0.31)
OEA concentration in cerebrospinal fluid (CSF FAA (AA, AEA, OEA); [12]): 21.2 (5.33)
AA concentration in cerebrospinal fluid (CSF FAA (AA, AEA, OEA); [13]): 1.85 (0.52)
AEA concentration in cerebrospinal fluid (CSF FAA (AA, AEA, OEA); [13]): 0.52 (0.16)
OEA concentration in cerebrospinal fluid (CSF FAA (AA, AEA, OEA); [13]): 20.15 (10.19)
AA concentration in cerebrospinal fluid (CSF FAA (AA, AEA, OEA); [14]): 2.04 (0.86)
AEA concentration in cerebrospinal fluid (CSF FAA (AA, AEA, OEA); [14]): 0.38 (0.21)
OEA concentration in cerebrospinal fluid (CSF FAA (AA, AEA, OEA); [14]): 20.21 (8.25)
increase of AEA concentrations in CSF (CSF FAA (AA, AEA, OEA); after 7 days of dosing): 40–70 fold

O=C(Nc1cccnn1)N1CCC(=Cc2cccc(Oc3ccc(C(F)(F)F)cn3)c2)CC1 [PF‐04457845]
inhibition of WBC FAAH (WBC FAAH): 97%
effect on pain perception [7]: no effect on pain perception

CN(C)C(=O)[C@H]1C[C@@H]1c1ccc(-c2ncn(C)c2Sc2ccc(Cl)cn2)cc1 [[^11C]MK3168]
IC50 (human FAAH): 1 ± 0.6 nM
standardized uptake value (SUV), gray matter regions ([8]; at 20 min): ~3.0
tracer uptake in gray matter regions ([8]; at 20 min): ~15 kBq/cc
standardized uptake value (SUV), gray matter regions ([8]; at 90 min): ~2.0
tracer uptake in gray matter regions ([8]; at 90 min): ~10 kBq/cc
parent tracer remaining in plasma ([8]; baseline scans, 10 min postinjection): 30–40%
elimination of tracer from plasma ([8]; baseline scans, 60 min p.i.): almost complete elimination

CCCCCCC(C)(C)c1cc(O)c2c(c1)OC(C)(C)C1CCC(=O)CC21 (stereo not shown) [nabilone]
effect on cognitive performance [9]: notable impairment on cognitive performance
